The source made the active and inactive calls.
Experiments:
Mus musculus [1] = experiment: Increase in caspase-3 cleavage in tumor of SCID mouse xenografted with human RS4:11 cells at 5 mg/kg administered as single dose measured up to 6 hrs by Western blot method; format: functional, organism-based
Outline: (§1)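 SCID mice bearing subcutaneous RS4;11 tumors received a single 5 mg/kg iv dose. Sacrificed at 1, 3, 6 and 24 h, with vehicle controls at 6 h, two mice per time point. Tumors ground in liquid nitrogen and lysed in CHAPS buffer, then immunoblotted for BRD2/3/4, c-Myc, PARP/cleaved PARP and caspase-3/cleaved caspase-3. Actin served as loading control.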

[2] = Drug metabolism in mouse liver microsomes assessed as N-butyl-4-(3-cyclopropyl-1-ethyl-1H-pyrazol-5-ylamino)-7-(3,5-dimethylisoxazol-4-yl)-6-methoxy-9H-pyrimido[4,5-b]indole-2-carboxamide formation at 10 uM after 20 to 40 mins in presence of beta-NADPH […]; format: ADME, microsome
[3] = target: T1, Protein cereblon/Bromodomain-containing protein 3/Cullin-4A (Homo sapiens) (UniProt Q15059+Q96SW2+Q13619); experiment: Induction of cereblon/cullin 4A-mediated BRD3 degradation in human RS4:11 cells at 1 nM after 3 hrs in presence of cereblon inhibitor lenalidomide by Western blot method; format: cell-based
Mus musculus [4] = experiment: In vivo induction of cereblon/cullin 4A-mediated BRD2 degradation in tumor of SCID mouse xenografted with human RS4:11 cells at 5 mg/kg, iv administered as single dose measured after 24 hrs by Western blot method; format: functional, organism-based; outline: as §1
[5] = target: T2, Protein cereblon/Bromodomain-containing protein 2/Cullin-4A (Homo sapiens) (UniProt P25440+Q96SW2+Q13619); experiment: Induction of cereblon/cullin 4A-mediated BRD2 degradation in human RS4:11 cells at 1 nM after 3 hrs in presence of cereblon inhibitor lenalidomide by Western blot method; format: cell-based
RS4-11 [6] = experiment: Antitumor activity against human RS4:11 cells xenografted in SCID mouse assessed as tumor growth regression at 5 mg/kg, iv […] administered every other day three times per week for 3 weeks relative to control; format: functional
Outline: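 SCID mice given 5×10⁶ RS4;11 cells in 50% Matrigel subcutaneously on the dorsal side, one tumor per mouse. Randomized at ~100 mm³, then dosed 5 mg/kg iv every other day, three times a week for 3 weeks. Tumors measured by caliper 2–3 times/week, V = LW²/2. Body weight recorded 2–3 times/week and daily toxicity checks made.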

MOLM-13 [7] = experiment: Induction of cell cycle arrest in human MOLM13 cells after 24 hrs by propidium iodide staining based flow cytometry; format: functional
Outline: (§2)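 RS4;11 or MOLM-13 cells treated with compound for 24 h, then analyzed by flow cytometry. Cell cycle read by propidium iodide staining and apoptosis by annexin V/propidium iodide staining.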

[8] = Drug metabolism in mouse liver microsomes assessed as metabolite m1 formation at 10 uM after 20 to 40 mins in presence of beta-NADPH […]; format: ADME, microsome
RS4-11 [9] = experiment: Induction of apoptosis in human RS4:11 cells at 3 to 10 nM after 24 hrs by Annexin-V/propidium iodide staining based flow cytometry; format: functional, cell-based; outline: as §2
[10] = target: T3, Protein cereblon/Bromodomain-containing protein 4/Cullin-4A (Homo sapiens) (UniProt O60885+Q96SW2+Q13619); experiment: Induction of cereblon/cullin 4A-mediated BRD4 degradation in human RS4:11 cells at 0.03 nM after 24 hrs by Western blot method; format: cell-based
Outline: (§3)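 Western blot of RS4;11 cells (2 × 10⁶ cells/well) in RPMI 1640 with 10% FBS, 37 °C, 5% CO₂, used within three months of thawing. Compound exposure was 3 h or 24 h at the indicated concentrations. Cells were lysed in RIPA with protease inhibitors, and BRD2, BRD3 and BRD4 were detected with specific antibodies, with GAPDH as loading control.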

[11] = target: T2, Protein cereblon/Bromodomain-containing protein 2/Cullin-4A (Homo sapiens); experiment: Induction of cereblon/cullin 4A-mediated BRD2 degradation in human RS4:11 cells at 1 nM after 3 hrs in presence of BET inhibitor 4-((3-Cyclopropyl-1-ethyl-1H-pyrazol-5-yl)amino)-7-(3,5-dimethylisoxazol-4-yl)-6-methoxy-N-methyl-9H-pyrimido[4,5-b]-indole-2-carboxamide by Western blot method; format: cell-based
[12] = target: T3, Protein cereblon/Bromodomain-containing protein 4/Cullin-4A (Homo sapiens); experiment: Induction of cereblon/cullin 4A-mediated BRD4 degradation in human RS4:11 cells at 1 nM after 3 hrs in presence of NAE inhibitor MLN4924 by Western blot method; format: cell-based
MOLM-13 [13] = experiment: Induction of apoptosis in human MOLM13 cells at 3 to 10 nM after 24 hrs by Annexin-V/propidium iodide staining based flow cytometry; format: functional, cell-based; outline: as §2
Mus musculus [14] = experiment: In vivo induction of cereblon/cullin 4A-mediated BRD3 degradation in tumor of SCID mouse xenografted with human RS4:11 cells at 5 mg/kg, iv administered as single dose measured after 24 hrs by Western blot method; format: functional, organism-based; outline: as §1
[15] = target: T1, Protein cereblon/Bromodomain-containing protein 3/Cullin-4A (Homo sapiens); experiment: Induction of cereblon/cullin 4A-mediated BRD3 degradation in human RS4:11 cells at 1 nM after 3 hrs in presence of NAE inhibitor MLN4924 by Western blot method; format: cell-based
[16] = target: T2, Protein cereblon/Bromodomain-containing protein 2/Cullin-4A (Homo sapiens); experiment: Induction of cereblon/cullin 4A-mediated BRD2 degradation in human RS4:11 cells at 0.1 nM after 24 hrs by Western blot method; format: cell-based
Outline: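 RS4;11 cells (2 × 10⁶/well) treated for 24 h at the indicated concentrations. Lysed in RIPA with protease inhibitors and immunoblotted for BRD2, BRD3, BRD4, c-Myc and PARP, with GAPDH as loading control.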

[17] = target: T2, Protein cereblon/Bromodomain-containing protein 2/Cullin-4A (Homo sapiens); experiment: Induction of cereblon/cullin 4A-mediated BRD2 degradation in human RS4:11 cells at 1 nM after 3 hrs in presence of proteosome inhibitor MG-132 by Western blot method; format: cell-based
Mus musculus [18] = experiment: In vivo induction of cereblon/cullin 4A-mediated BRD4 degradation in tumor of SCID mouse xenografted with human RS4:11 cells at 5 mg/kg, iv administered as single dose measured after 24 hrs by Western blot method; format: functional, organism-based; outline: as §1
[19] = Drug metabolism in mouse liver microsomes assessed as metabolite m2 formation at 10 uM after 20 to 40 mins in presence of beta-NADPH […]; format: ADME, microsome
[20] = Drug metabolism in mouse liver microsomes assessed as metabolite m3 formation at 10 uM after 20 to 40 mins in presence of beta-NADPH […]; format: ADME, microsome
[21] = target: T2, Protein cereblon/Bromodomain-containing protein 2/Cullin-4A (Homo sapiens); experiment: Induction of cereblon/cullin 4A-mediated BRD2 degradation in human RS4:11 cells at 1 nM after 3 hrs in presence of NAE inhibitor MLN4924 by Western blot method; format: cell-based
[22] = target: T3, Protein cereblon/Bromodomain-containing protein 4/Cullin-4A (Homo sapiens); experiment: Induction of cereblon/cullin 4A-mediated BRD4 degradation in human RS4:11 cells after 3 hrs by Western blot method; format: cell-based; outline: as §3
RS4-11 [23] = experiment: Induction of cell cycle arrest in human RS4:11 cells after 24 hrs by propidium iodide staining based flow cytometry; format: functional; outline: as §2
[24] = Drug metabolism in mouse liver microsomes assessed as 4-(3-cyclopropyl-1H-pyrazol-5-ylamino)-7-(3,5-dimethylisoxazol-4-yl)-N-(5-(2-(2,6-dioxopiperidin-3-yl)-1-oxoisoindolin-4-yl)pentyl)-6-methoxy-9H-pyrimido[4,5-b]indole-2-carboxamide formation at 10 uM after 20 to 40 mins in presence of beta-NADPH […]; format: ADME, microsome
[25] = target: T1, Protein cereblon/Bromodomain-containing protein 3/Cullin-4A (Homo sapiens); experiment: Induction of cereblon/cullin 4A-mediated BRD3 degradation in human RS4:11 cells at 1 nM after 3 hrs in presence of proteosome inhibitor MG-132 by Western blot method; format: cell-based
Mus musculus [26] = experiment: Increase in PARP cleavage in tumor of SCID mouse xenografted with human RS4:11 cells at 5 mg/kg administered as single dose measured up to 6 hrs by Western blot method; format: functional, organism-based; outline: as §1

T2 sequence (P25440 whole entry, looked up): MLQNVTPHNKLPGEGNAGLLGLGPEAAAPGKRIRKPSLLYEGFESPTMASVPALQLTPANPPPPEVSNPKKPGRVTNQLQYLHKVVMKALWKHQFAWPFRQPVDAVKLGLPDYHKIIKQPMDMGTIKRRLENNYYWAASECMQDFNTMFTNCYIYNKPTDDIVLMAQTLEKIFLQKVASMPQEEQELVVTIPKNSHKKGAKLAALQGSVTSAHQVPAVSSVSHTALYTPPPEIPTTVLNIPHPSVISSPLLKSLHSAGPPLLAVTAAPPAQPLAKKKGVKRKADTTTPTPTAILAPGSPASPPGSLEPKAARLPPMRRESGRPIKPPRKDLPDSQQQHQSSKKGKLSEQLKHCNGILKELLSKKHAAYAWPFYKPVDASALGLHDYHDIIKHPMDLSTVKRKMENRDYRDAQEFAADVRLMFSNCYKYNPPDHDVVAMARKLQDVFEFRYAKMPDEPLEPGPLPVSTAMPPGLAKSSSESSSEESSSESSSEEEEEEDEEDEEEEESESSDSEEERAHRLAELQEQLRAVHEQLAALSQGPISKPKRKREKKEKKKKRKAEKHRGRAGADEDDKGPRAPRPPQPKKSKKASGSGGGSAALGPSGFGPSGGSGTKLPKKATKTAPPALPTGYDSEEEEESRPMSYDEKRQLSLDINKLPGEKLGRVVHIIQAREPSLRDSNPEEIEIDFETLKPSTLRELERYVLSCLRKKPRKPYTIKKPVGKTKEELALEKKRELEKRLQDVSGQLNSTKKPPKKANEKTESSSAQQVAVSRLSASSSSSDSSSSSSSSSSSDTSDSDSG
T2 sequence (Q13619 whole entry, looked up): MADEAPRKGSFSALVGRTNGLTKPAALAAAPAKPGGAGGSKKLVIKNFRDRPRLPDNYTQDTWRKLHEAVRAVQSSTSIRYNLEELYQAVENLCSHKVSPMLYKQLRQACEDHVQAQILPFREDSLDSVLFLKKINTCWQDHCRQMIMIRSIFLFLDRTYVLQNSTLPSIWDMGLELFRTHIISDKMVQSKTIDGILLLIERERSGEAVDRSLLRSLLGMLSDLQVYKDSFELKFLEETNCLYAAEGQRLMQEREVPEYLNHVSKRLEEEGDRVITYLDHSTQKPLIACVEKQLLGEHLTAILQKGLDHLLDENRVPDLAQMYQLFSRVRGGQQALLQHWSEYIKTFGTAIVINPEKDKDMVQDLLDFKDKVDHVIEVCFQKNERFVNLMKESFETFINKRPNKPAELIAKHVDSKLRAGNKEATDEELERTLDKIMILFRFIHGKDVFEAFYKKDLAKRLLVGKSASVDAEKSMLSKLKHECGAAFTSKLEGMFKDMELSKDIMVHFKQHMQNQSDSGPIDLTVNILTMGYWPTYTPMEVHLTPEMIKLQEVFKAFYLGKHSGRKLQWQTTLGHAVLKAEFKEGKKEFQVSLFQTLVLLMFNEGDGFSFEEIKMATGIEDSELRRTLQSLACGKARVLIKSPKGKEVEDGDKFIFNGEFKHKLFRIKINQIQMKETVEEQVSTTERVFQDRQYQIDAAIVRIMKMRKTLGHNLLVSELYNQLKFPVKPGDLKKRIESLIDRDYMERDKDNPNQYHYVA
T2 sequence (Q96SW2 whole entry, looked up): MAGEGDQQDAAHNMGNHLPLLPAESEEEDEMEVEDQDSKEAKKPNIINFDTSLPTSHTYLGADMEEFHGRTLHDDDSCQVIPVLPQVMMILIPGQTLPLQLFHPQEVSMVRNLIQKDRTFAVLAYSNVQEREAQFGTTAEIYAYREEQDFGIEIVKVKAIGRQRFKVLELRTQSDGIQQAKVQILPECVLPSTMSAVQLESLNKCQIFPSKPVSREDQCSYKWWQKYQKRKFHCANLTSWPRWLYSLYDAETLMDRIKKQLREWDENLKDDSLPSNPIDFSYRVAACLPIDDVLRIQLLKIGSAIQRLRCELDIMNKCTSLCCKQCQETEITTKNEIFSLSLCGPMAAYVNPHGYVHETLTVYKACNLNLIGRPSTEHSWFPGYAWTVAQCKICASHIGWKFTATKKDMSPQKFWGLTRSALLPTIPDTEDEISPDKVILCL
T1 sequence (Q13619 whole entry, looked up): as the sequence (Q13619 whole entry, looked up) above
T1 sequence (Q15059 whole entry, looked up): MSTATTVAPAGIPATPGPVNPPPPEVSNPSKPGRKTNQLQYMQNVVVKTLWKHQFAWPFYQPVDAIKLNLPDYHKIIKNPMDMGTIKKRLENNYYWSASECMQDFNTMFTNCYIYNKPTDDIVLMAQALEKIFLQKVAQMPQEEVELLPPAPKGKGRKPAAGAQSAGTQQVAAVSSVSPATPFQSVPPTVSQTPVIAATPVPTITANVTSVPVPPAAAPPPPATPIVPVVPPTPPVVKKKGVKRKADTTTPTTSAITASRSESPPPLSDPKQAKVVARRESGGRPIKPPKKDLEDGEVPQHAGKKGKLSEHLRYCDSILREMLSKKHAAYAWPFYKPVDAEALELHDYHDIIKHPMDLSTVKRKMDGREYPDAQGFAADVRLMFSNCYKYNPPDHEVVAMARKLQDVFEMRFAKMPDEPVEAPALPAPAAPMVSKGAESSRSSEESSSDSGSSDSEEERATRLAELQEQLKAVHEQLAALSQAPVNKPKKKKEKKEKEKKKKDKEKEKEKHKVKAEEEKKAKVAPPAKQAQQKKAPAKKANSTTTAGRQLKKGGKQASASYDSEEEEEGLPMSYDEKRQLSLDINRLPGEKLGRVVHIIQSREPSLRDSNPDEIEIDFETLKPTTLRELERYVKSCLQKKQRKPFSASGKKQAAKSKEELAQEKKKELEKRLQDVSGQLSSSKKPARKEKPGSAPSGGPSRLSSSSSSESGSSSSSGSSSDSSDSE
T1 sequence (Q96SW2 whole entry, looked up): as the sequence (Q96SW2 whole entry, looked up) above

CCn1nc(C2CC2)cc1Nc1nc(C(=O)NCCCCCc2cccc3c2CN(C2CCC(=O)NC2=O)C3=O)nc2[nH]c3cc(-c4c(C)noc4C)c(OC)cc3c12 (stereo unspecified)
Metabolite_Detected: Drug metabolism [2] | Drug metabolism [8] | Drug metabolism [19] | Drug metabolism [20] | Drug metabolism [24]
>90%: Activity (RS4-11 [6])
inactive: Activity [3] | Activity [5] | Activity [11] | Activity [12] | Activity [15] | Activity [17] | Activity [21] | Activity [25]
active: Activity (Mus musculus [1]) | Activity (Mus musculus [4]) | Activity (MOLM-13 [7]) Dose-dependent effect | Activity (RS4-11 [9]) | Activity [10] | Activity (MOLM-13 [13]) | Activity (Mus musculus [14]) | Activity [16] | Activity (Mus musculus [18]) | Activity [22] Dose-dependent effect | Activity (RS4-11 [23]) Dose-dependent effect | Activity (Mus musculus [26])
